An excerpt weighted towards active compounds, which were near 1.6% of everything screened.
PPC-1+TRAIL kill – kills PPC-1 cancer cells in the presence of TRAIL | hit rate 0.41% among 220,000 | cell killing (% activity), % at 4 µM or 5 µM | PPC-1 cells + TRAIL, ATPLite viability luminescence | AID 1443;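 active = cell killing above 50% in the first pass at 4 µM, then a duplicate retest at 5 µM averaging 50% or more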;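 also: plate controls were cells with TRAIL plus DMSO for no effect and medium-only wells lacking cells for full effect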
FLuc stim CS – firefly luciferase counter-screen for stimulation assays; AID 1027; activation factor at 10 µM; ATPlite luciferase biochemical, luminescence, 10 min; 0 = ATP-free wells, 1 = DMSO control; 200,000 tested, under 10 active;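 active = luciferase activation factor, scaled between plate controls, of at least 2 with compound at 10 µM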
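Assay system – cell-free luciferase reagent · Medium – PBS-based ATP solution · Dosing – test compounds dosed from 2 mM stocks in 100% DMSO · Timing – 10 min, room temperature · Technique – light output (luminescence) · Measure – luminescence gain marking luciferase activators · Controls – No-ATP low control, compound-free enzyme-plus-ATP high control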
FLuc inh counter – inhibits firefly luciferase, flagging false hits in luciferase inhibition screens; P08659; ATPLite firefly luciferase biochemical luminescence, 10 min; inhibition, % at 10 µM; hit rate 1.5% among 200,000;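 active = inhibition above about 50% when tested at 10 µM, limit read from the data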
TRAIL sens C8 – caspase-8 TRAIL sensitization. NB7+C8 cells + TRAIL, ATPlite viability luminescence. inhibition (viability loss, TRAIL sensitization), % at 10 µM. hit rate 1% among 360,000;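 active = compounds causing at least 50% loss of cell viability in the single-dose screen, relative to plate controls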
PPC-1 tox – PPC-1 cell cytotoxicity; shares compounds with PPC-1+TRAIL kill; PPC-1 viability, ATPlite luminescence, overnight; cytotoxicity, % at 5 µM; hit rate 50% among 1,200;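 active = reconfirmed compounds whose average cytotoxicity reaches 50% or more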;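 also: 0% = DMSO-treated cells and 100% = wells holding medium but no cells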
Numbers without * were called inactive; nt = no result given.

SMILES | PPC-1+TRAIL kill | FLuc stim CS | FLuc inh counter | TRAIL sens C8 | PPC-1 tox
Cc1cccc(CN(C)C)c1OC(=O)N(C)C | 1 | 1 | 0 | -4 | 8
CCOc1ccc(C2CC(c3c(O)n(C)c(=O)n(C)c3=O)=NN2)cc1 (configuration not stated) | 69* | nt | nt | 74* | 71*
CN1C(=O)C(C2c3ccccc3C(=O)N2Cc2ccccc2)C(=O)N(C)C1=O (configuration not stated) | -3 | 1 | 3 | -5 | -4
O=c1c2ccccc2[se]n1-c1ccccc1 | 21 | 0 | 96* | -9 | nt
C=CCn1c(O)c(C(C)=NC2CC2)c(=O)[nH]c1=O | -19 | 1.1 | -9 | -25 | nt
CCOC(=O)c1c(N)n(CCCOC(=O)c2ccco2)c2nc3ccccc3nc12 | 21 | 1.1 | -8 | 52* | nt
C[C@H]1CC[C@@H]2[C@@H](C)[C@H]3[C@H](C[C@H]4[C@@H]5CC=C6C[C@@H](O[C@@H]7O[C@H](CO)[C@H](O)[C@H](O[C@@H]8O[C@H](CO)[C@@H](O)[C@H](O)[C@H]8O)[C@H]7O[C@@H]7O[C@@H](C)[C@H](O)[C@@H](O)[C@H]7O)CC[C@]6(C)[C@H]5CC[C@]34C)N2C1 | 2 | 1 | -2 | 11 | nt
COC(=O)C1CN(C#N)N(c2ccc(Cl)cc2)C12c1ccccc1-c1ccccc12 (configuration not stated) | 17 | 1 | 0 | 91* | nt
Cc1c(N=Nc2c(O)[nH]c(=O)[nH]c2=O)c(=O)n(-c2ccccc2)n1C | 20 | 1 | -3 | 3 | nt
Cc1ccc2nc(N3CCN(C)CC3)[nH]c2c1 | 6 | 1 | 4 | -3 | 14
CC(=O)c1ccc2c(c1)C1C(Cl)C(Sc3ccccc3[N+](=O)[O-])CC1C(c1ccccc1[N+](=O)[O-])N2 (configuration not stated) | 29 | 1 | -2 | 7 | nt
COc1ccc(N2C(=O)/C(=C/c3cc(C)n(-c4ccc(C)cn4)c3C)C(=O)NC2=S)c(OC)c1 | -2 | 1.1 | -9 | -1 | nt
O=C(O)c1ccc(-[n+]2c(-c3ccccc3)cc(-c3ccccc3)cc2-c2ccccc2)cc1 | nt | nt | nt | 4 | nt
C=CCn1c(O)c(C(CC)=NCc2ccc3c(c2)OCO3)c(=O)[nH]c1=O | 2 | nt | nt | 11 | nt
Cc1ccc(N2C(=O)NC(=O)C(CCc3ccccn3)(Cc3ccc(F)cc3)C2=O)cc1 (configuration not stated) | nt | 1 | -2 | -5 | nt
CN(C)C(Cc1ccccc1)C(=O)c1ccccc1 (configuration not stated) | 29 | 1 | 2 | 9 | nt
C[C@@H]1O[C@@H](O[C@H]2C[C@@H](O)[C@]3(CO)[C@@H]4C(CC[C@]3(O)C2)[C@@]2(O)CC[C@H](C3COC(=O)C3)[C@@]2(C)C[C@H]4O)[C@H](O)[C@H](O)[C@H]1O (some centres not stated) | nt | nt | nt | 11 | nt
CNC(=O)Oc1ccc(-c2cn3cc(C)ccc3n2)cc1 | 88* | 0 | 97* | 93* | nt
CCN(CC)C(=O)c1ccc(NC(=O)c2cccc(C(F)(F)F)c2)cc1 | -4 | 0.9 | 8 | 2 | nt
